Assay results taken from the array DNA melting data of Ke et al. (doi:10.1101/2024.01.08.574731).

Tests used:
[1] = folding enthalpy; higher = less favourable; fluorescence melt of hairpins on a sequencing array, two-state fit; conditions: sodium 0.088 M
How it was run: (§1)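 Hairpins were imaged by Cy3 fluorescence on a sequenced MiSeq flow cell with annealed Cy3 and quencher oligos, in 50 mM Na-HEPES pH 8.0, 25 mM NaCl, in 2.5 °C steps up to 60 °C. Bootstrapped two-state fits of normalised signals gave melting temperature and folding enthalpy. Four replicates were combined by inverse variance, and fitted temperatures were raised by 9.35 °C to match UV melts.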

[2] = melting temperature; fluorescence melt of hairpins on a sequencing array, two-state fit, raised by 9.35 °C to match UV melts; conditions: sodium 0.088 M
How it was run: as §1

Sequence	folding enthalpy [1] [kcal/mol]	Tm [2] [°C]
GCTTAGCGAAAGCTCCGC ((..(((....)))..))	-12.8	36
GCTTAGGCGAAAGCCAGC (((..(((....))))))	-15.1	44.4
GCTTATGGAAACATGAGC (((.(((....))).)))	-33.5	45.6
GCTTCACCGAAAGGTAGC (((..(((....))))))	-16.8	35.3
GCTTCAGAAATGAAGC ((((((....))))))	-33.7	55.7
GCTTCAGGAAACTGAAGC (((((((....)))))))	-32.9	66
GCTTCCCGAAAGGGGAGC (((.(((....))).)))	-46	65.5
GCTTCCCGAAAGGGTAGC (((.(((....))).)))	-33.9	56.4
GCTTCCGAAAGGAAAAGC ((((((....)))..)))	-17.6	49.7
GCTTCCGAAAGGAATAGC ((((((....)))..)))	-17.8	44
GCTTCCGGAAACAGAAGC (((((.(....).)))))	-30.6	41.9
GCTTCGCGAAAGCAAGGC ((.(.((....)).).))	-12.3	36.1
GCTTCGCGAAAGCACAGC (((..((....))..)))	-15.3	38.2
GCTTCGCGAAAGCCAAGC ((((.((....)).))))	-18.2	50.3
GCTTCGCGAAAGCCGAGC (((..((....))..)))	-18.5	41.7
GCTTCGCGAAAGCTAAGC ((((.((....)).))))	-20.5	57.2
GCTTCGCGAAAGCTGAGC (((..((....))..)))	-14.5	45.5
GCTTCGCGAAAGCTTAGC (((..((....))..)))	-15.2	50.2
GCTTCGGCGAAAGCCAGC (((..(((....))))))	-10.3	40.2
GCTTCGGGAAACTGAAGC (((((.(....).)))))	-41.3	53.2
GCTTCGGGAAACTGGAGC (((.(.(....).).)))	-32.7	39.1
GCTTCTCCGAAAGGAAGC (((..(((....))))))	-24.2	45.3
GCTTCTGCGAAAGCAAGC (((..(((....))))))	-9.99	38.3

Sequence	folding enthalpy [1] [kcal/mol]	Tm [2] [°C]
GCTTCTGGAAACAGAGGC ((.((((....)))).))	-33	48.3
GCTTGACGAAAGTCCAGC (((.(((....))).)))	-26.6	49.9
GCTTGAGGAAACCCAAGC (((((.(....).)))))	-37	46
GCTTGAGGAAACTTAAGC ((((.((....)).))))	-26.4	39.7
GCTTGCCGAAAGGCAGC (((.(((....))))))	-14.4	60.1
GCTTGCCGAAAGGCTAGC (((.(((....))).)))	-27.8	64.4
GCTTGCGAAAGCACAGC ((((((....))).)))	-20.1	50.5
GCTTGCGAAAGCACGAGC ((((((....)))..)))	-15.9	46.9
GCTTGCGAAAGCATAAGC ((((((....)))..)))	-19.4	47.9
GCTTGCGAAAGCATCAGC ((((((....)))..)))	-11.8	37.1
GCTTGCGGAAACGCGAGC (((.(((....))).)))	-29.3	64
GCTTGCGGAAACGTAAGC ((((.((....)).))))	-35.1	52.5
GCTTGCGGAAACGTGAGC (((..((....))..)))	-31.5	46.5
GCTTGGCCGAAAGGCAGC (((..(((....))))))	-14.4	46.9
GCTTGGCGAAAGCAACGC ((.(.((....)).).))	-10.5	33.5
GCTTGGCGAAAGCAATGC ((.(.((....)).).))	-12.8	38.4
GCTTGGCGAAAGCCCGGC ((..(((....)))..))	-14.4	45.4
GCTTGGCGAAAGCTTAGC (((..((....))..)))	-16.9	53.4
GCTTGGGGAAACCCAAGC (((((((....)))))))	-43.6	68.3
GCTTGGGGAAACCCAGGC ((.((((....)))).))	-36.8	52.4
GCTTGGGGAAACTCGAGC (((.(.(....).).)))	-31.3	36.9
GCTTGTCGAAAGACTAGC (((.(((....))).)))	-34	53.9
GCTTGTGGAAACACGAGC (((.(((....))).)))	-37.8	54.5

Sequence	folding enthalpy [1] [kcal/mol]	Tm [2] [°C]
GCTTGTGGAAACGCAAGC (((((.(....).)))))	-39.5	55.6
GCTTTAACGAAAGTTAGC (((..(((....))))))	-18.8	31.9
GCTTTAGGAAACTAGAGC (((.(((....))).)))	-31.9	35.4
GCTTTCCGAAAGGAGAGC (((.(((....))).)))	-38.7	54.8
GCTTTCGAAAGAAAAAGC ((((((....)))..)))	-26.6	36
GCTTTCGAAAGAACAAGC ((((((....)))..)))	-24.3	31.8
GCTTTCGAAAGAAGTAGC ((((((....)))..)))	-23	34
GCTTTCGAAAGAATAAGC ((((((....)))..)))	-21.6	33.4
GCTTTCGGAAACGAAGGC ((.((((....)))).))	-35.3	50.9
GCTTTGCGAAAGCAACGC ((.((((....)))).))	-20.8	55.9
GCTTTGCGAAAGCAGGGC ((..(((....)))..))	-20.1	47
GCTTTGCGAAAGCCACGC ((.(.((....)).).))	-10.4	37
GCTTTGCGAAAGCCAGGC ((.(.((....)).).))	-10.2	38.3
GCTTTGCGAAAGCCGAGC (((..((....))..)))	-16	41.9
GCTTTGCGAAAGCCTAGC (((..((....))..)))	-13	41.1
GCTTTGCGAAAGCGAGGC ((.(.((....)).).))	-17.1	49.7
GCTTTGGGAAACCGAAGC ((((.((....)).))))	-39.5	52.5
GCTTTTCGAAAGAAGAGC (((.(((....))).)))	-30.7	47.4
GCTTTTGAAAAAAAGC ((((((....))))))	-30.5	50.4
GCTTTTGGAAACAAAGGC ((.((((....)))).))	-28.9	43
GGAAAAGAAATTTTCC ((((((....))))))	-23.4	37.7
GGAAACCCGAAAGGGTCC (((..(((....))))))	-11.7	35
GGAAACGAAAGTTCTTCC ((((((....)))..)))	-14.9	32.2

Sequence	folding enthalpy [1] [kcal/mol]	Tm [2] [°C]
GGAAACGAAAGTTGATCC ((((((....)))..)))	-14.5	29.3
GGAAACGAAAGTTTGTCC ((((((....)))..)))	-18.8	27.4
GGAAAGACGAAAGTCTCC (((..(((....))))))	-14.5	36.4
GGAAAGCGAAAGCTGTCC (((.(((....))).)))	-23.8	53.9
GGAAAGGGAAACTTTTCC (((((.(....).)))))	-18.8	38.4
GGAAATGCGAAAGCATCC (((..(((....))))))	-11.7	37.1
GGAAATGGAAACACTTCC ((((.((....)).))))	-31.5	30.2
GGAAATGGAAACATTCCC ((.((((....)))).))	-25.1	33.1
GGAAATGGAAACATTTCC (((((((....)))))))	-41.5	56.5
GGAACAACGAAAGTTTCC (((..(((....))))))	-15.5	29.9
GGAACACGAAAGTGATCC (((.(((....))).)))	-28.5	52.7
GGAACCCCGAAAGGGTCC (((..(((....))))))	-15.5	45.9
GGAACCCGAAAGGGTCC (((.(((....))))))	-15.8	59.7
GGAACCGAAAGGTCGTCC ((((((....)))..)))	-10.8	31.4
GGAACCGAAAGGTGCTCC ((((((....)))..)))	-12.5	38.8
GGAACCGAAAGGTGTCC ((((((....))).)))	-17.7	47.5
GGAACCGGAAACGATTCC ((((.((....)).))))	-31.3	42.8
GGAACGCGAAAGCGCTCC (((.(((....))).)))	-28.2	55.8
GGAACGGCGAAAGCCTCC (((..(((....))))))	-10.3	31.6
GGAACGGGAAACCATTCC ((((.((....)).))))	-30.2	35.9
GGAACGGGAAACCGTTTC (.(((((....))))).)	-24.5	49.7
GGAACTCGAAAGAGCTCC (((.(((....))).)))	-33.9	48.2
